{
  "source": "the RNAGym collection of RNA variant scans (doi:10.1126/science.aae0568)",
  "parents": {"B1": {"name": "tRNA (parent)", "chain": "GUUCCGUUGGCGUAAUGGUAACGCGUCUCCCUCCUAAGGAGAAGACUGCGGGUUCGAGUCCCGUACGGAACG"}},
  "note": "Variants at the floor of the assay were thinned out.",
  "data": [
    {"variants_of": "B1", "test": "yeast fitness relative to wild type (ratio to wild type); higher = fitter; tRNA-Arg(CCU), competitive growth, 37 C, YPD", "in_short": "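The tRNA-Arg(CCU) gene variants were made by chemical synthesis with a 3% per-site mutation rate at 69 sites and inserted at the native genomic locus of Saccharomyces cerevisiae. After pooling, the strains were competed in YPD at 37°C for 24 hours in six parallel replicates. Gene amplicons from the start population and each end population were read by 100-nucleotide paired-end sequencing, and Darwinian fitness relative to wild type was taken from genotype frequency changes. Genotypes needed ≥ 100 starting reads, and estimates < 0.5 were set to 0.5.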", "values": [
      {"variant": "C24A U35G C46U G68A", "yeast fitness": "≤ 0.5"},
      {"variant": "C24G C29G U32A G52C", "yeast fitness": "≤ 0.5"},
      {"variant": "C24G A37C G67A", "yeast fitness": "≤ 0.5"},
      {"variant": "C24G G48A A57G", "yeast fitness": "≤ 0.5"},
      {"variant": "C24G U26A C31U A45C A69U", "yeast fitness": "≤ 0.5"},
      {"variant": "C24G G25A C34A C46G", "yeast fitness": "≤ 0.5"},
      {"variant": "C24G C27U A43U G52C", "yeast fitness": "≤ 0.5"},
      {"variant": "C24G C61G G68A", "yeast fitness": "≤ 0.5"},
      {"variant": "C24U A36C A43U A69U", "yeast fitness": 0.517},
      {"variant": "C24G C33G C66U", "yeast fitness": "≤ 0.5"},
      {"variant": "C24G A40C A69C", "yeast fitness": "≤ 0.5"},
      {"variant": "C24G U59C", "yeast fitness": 0.65},
      {"variant": "C24G G38C G50C", "yeast fitness": "≤ 0.5"},
      {"variant": "C24G C27U C33U G50C A65G G68A", "yeast fitness": "≤ 0.5"},
      {"variant": "C24G A43G G63U U64A", "yeast fitness": 0.577},
      {"variant": "C24G A42G A65G", "yeast fitness": "≤ 0.5"},
      {"variant": "C24G C30U A40G G44A U47C G51C", "yeast fitness": "≤ 0.5"},
      {"variant": "C24G C29A G44C C61U", "yeast fitness": 0.787},
      {"variant": "C24G C60A G67A", "yeast fitness": 0.693},
      {"variant": "C24G C30A A40C A57G C61U", "yeast fitness": "≤ 0.5"},
      {"variant": "C24G G25A C31G U64C", "yeast fitness": 0.75},
      {"variant": "C24G C55U U64A", "yeast fitness": 0.674},
      {"variant": "C24A U54A", "yeast fitness": 0.634},
      {"variant": "C24G C30U A43U C60G A65C", "yeast fitness": "≤ 0.5"},
      {"variant": "C24G A36C A37G A70C", "yeast fitness": "≤ 0.5"},
      {"variant": "C24G G39C C61U", "yeast fitness": "≤ 0.5"},
      {"variant": "C24G A42U C49U G67C", "yeast fitness": "≤ 0.5"},
      {"variant": "C24G C34G A43U G67C", "yeast fitness": "≤ 0.5"},
      {"variant": "C24G C33U A43G U47A C60A", "yeast fitness": "≤ 0.5"},
      {"variant": "C24G C31U G48A C49U", "yeast fitness": 0.785},
      {"variant": "C24G G38A U64A", "yeast fitness": "≤ 0.5"},
      {"variant": "C24G C29G C33A G48A C55G", "yeast fitness": "≤ 0.5"},
      {"variant": "C24G A36C C55G A65G", "yeast fitness": "≤ 0.5"},
      {"variant": "C24G C31G C33A G50C C55G A57U C62U U64C", "yeast fitness": "≤ 0.5"},
      {"variant": "C24G C33G G63A", "yeast fitness": "≤ 0.5"},
      {"variant": "C24G C31G G51A", "yeast fitness": "≤ 0.5"},
      {"variant": "C24G A57U", "yeast fitness": 0.578},
      {"variant": "C24G A57G", "yeast fitness": 0.524},
      {"variant": "C24G C33U", "yeast fitness": 0.646},
      {"variant": "C24G C33G", "yeast fitness": 0.666},
      {"variant": "C24G C61G C62U C66U", "yeast fitness": "≤ 0.5"},
      {"variant": "C24G G68C A70C", "yeast fitness": 0.578},
      {"variant": "C24G U26A A45C", "yeast fitness": "≤ 0.5"},
      {"variant": "C24G A36G A42C C61U C62G", "yeast fitness": "≤ 0.5"},
      {"variant": "C24G C30U", "yeast fitness": 0.553},
      {"variant": "C24G C30A", "yeast fitness": 0.777},
      {"variant": "C24G C30G", "yeast fitness": 0.53},
      {"variant": "C24G C31U C33A G50C", "yeast fitness": "≤ 0.5"},
      {"variant": "C24G C49U A57U", "yeast fitness": "≤ 0.5"},
      {"variant": "C24G U53A", "yeast fitness": 0.533},
      {"variant": "C24G A36U A43U U64C", "yeast fitness": "≤ 0.5"},
      {"variant": "C24G A40G A57U G68A", "yeast fitness": "≤ 0.5"},
      {"variant": "C24G U35C", "yeast fitness": "≤ 0.5"},
      {"variant": "C24A U47A A70U", "yeast fitness": "≤ 0.5"},
      {"variant": "C24G G25C C27A U59A C62A", "yeast fitness": "≤ 0.5"},
      {"variant": "C24G A57U G58A A65U", "yeast fitness": "≤ 0.5"},
      {"variant": "C24G C33U C49G A57U C61G", "yeast fitness": "≤ 0.5"},
      {"variant": "C24G A45C A69U", "yeast fitness": 0.611},
      {"variant": "C24G C31G C33U C46G U54G G67U", "yeast fitness": 0.645},
      {"variant": "C24G C34G G52A", "yeast fitness": 0.602},
      {"variant": "C24G C33U A37U C55A G68C", "yeast fitness": "≤ 0.5"},
      {"variant": "C24G A40C U47A A69G", "yeast fitness": "≤ 0.5"},
      {"variant": "C24G C27G", "yeast fitness": 0.593},
      {"variant": "C24G C29G G67A", "yeast fitness": 0.57},
      {"variant": "C24G G39C C61U C66U", "yeast fitness": "≤ 0.5"},
      {"variant": "C24G C55A A70C", "yeast fitness": "≤ 0.5"},
      {"variant": "C24G C34G G50C C61U", "yeast fitness": "≤ 0.5"},
      {"variant": "C24G C29G C49G", "yeast fitness": "≤ 0.5"},
      {"variant": "C24G U28C U32G A69G", "yeast fitness": "≤ 0.5"},
      {"variant": "C24G C27U U53A", "yeast fitness": "≤ 0.5"},
      {"variant": "C24G A36G C55A", "yeast fitness": "≤ 0.5"},
      {"variant": "C24G U28G C46G C66U", "yeast fitness": "≤ 0.5"},
      {"variant": "C24G A36U U64C", "yeast fitness": 0.52},
      {"variant": "C24G C30G C31U U35A A36U G44A", "yeast fitness": 0.695},
      {"variant": "C24U A37G A43G A70U", "yeast fitness": "≤ 0.5"},
      {"variant": "C24G C46U G50A G56C C62A C66U", "yeast fitness": "≤ 0.5"},
      {"variant": "C24G C33U A43G U47A", "yeast fitness": 0.682},
      {"variant": "C24G C61U A69U", "yeast fitness": 0.516},
      {"variant": "C24G C31A C33U U35A A57G U64C", "yeast fitness": "≤ 0.5"},
      {"variant": "C24G U28G C46G", "yeast fitness": "≤ 0.5"},
      {"variant": "C24G A43C G52C C55U A69C", "yeast fitness": "≤ 0.5"},
      {"variant": "C24G A36G A40C", "yeast fitness": "≤ 0.5"},
      {"variant": "C24G A36G G39C C55U C66U", "yeast fitness": "≤ 0.5"}
    ]}
  ]
}
